# Assay results as given in ChEMBL document CHEMBL3616432, “(+)-Dehydroabietylamine derivatives target triple-negative breast cancer” (Eur J Med Chem, 2015).
# Calls of active or inactive are those of the source. No cut-off for these calls is given here.
# Columns and labels:
# MDA-MB-231 [1] = test: Antiproliferative activity against human triple-negative MDA-MB-231 cells at >52.3 uM after 72 hrs by CellTiter-Glo assay; type: functional, cell-based
# MDA-MB-231 [2] = test: Antiproliferative activity against human triple-negative MDA-MB-231 cells at 52 to 65 uM after 72 hrs by CellTiter-Glo assay; type: functional, cell-based
# Homo sapiens = species: Homo sapiens; test: Antiproliferative activity against human ER-positive MA11 cells at 52 to 65 uM after 72 hrs by CellTiter-Glo assay; type: functional
# MCF7 = test: Antiproliferative activity against human ER-positive MCF7 cells at 52 to 65 uM after 72 hrs by CellTiter-Glo assay; type: functional, cell-based
# HepG2 [3] = test: Cytotoxicity against human HepG2 cells at 52 to 65 uM after 72 hrs by CellTiter-Glo assay; type: cell-based; details: hepg2, 72 h
# HEK293 [4] = test: Cytotoxicity against HEK293 cells at 52 to 65 uM after 72 hrs by CellTiter-Glo assay; type: cell-based; details: human, hek293, 72 h
# [5] = Efflux ratio of permeability from basolateral to apical side over apical to basolateral side in human Caco2 cells; type: ADME, cell-based; details: Caco-2
# [6] = Apparent permeability from basolateral to apical side in human Caco2 cells; type: ADME, cell-based; details: Caco-2
# [7] = Apparent permeability from apical to basolateral side in human Caco2 cells; type: ADME, cell-based; details: Caco-2
# [8] = Permeability of the compound at pH 7.4 by PAMPA assay; type: physicochemical; details: read-out: permeability
# [9] = Permeability of the compound at pH 7.4 assessed as drug retention by PAMPA assay; type: physicochemical
# MDA-MB-231 [10] = test: Antiproliferative activity against human triple-negative MDA-MB-231 cells at 22 uM after 72 hrs by CellTiter-Glo assay; type: functional, cell-based
# HEK293 [11] = test: Cytotoxicity against HEK293 cells at <= 50 uM after 72 hrs by CellTiter-Glo assay; type: cell-based; details: human, hek293, 72 h
# HepG2 [12] = test: Cytotoxicity against human HepG2 cells at <= 50 uM after 72 hrs by CellTiter-Glo assay; type: cell-based; details: hepg2, 72 h
# MDA-MB-231 [13] = test: Antiproliferative activity against human triple-negative MDA-MB-231 cells at <= 50 uM after 72 hrs by CellTiter-Glo assay; type: functional, cell-based
# MDA-MB-231 [14] = test: Antiproliferative activity against human triple-negative MDA-MB-231 cells after 72 hrs by CellTiter-Glo assay; type: functional, cell-based
# [15] = Half life in human plasma; type: ADME, cell-free
# Method in brief: (§1)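 Compound stability incubated in human or mouse plasma; half-life determined, with known drugs as controls.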
# [16] = Half life in mouse plasma; type: ADME, cell-free; method in brief: as §1
Structure (SMILES),Activity (MDA-MB-231 [2]),Activity (Homo sapiens),Activity (MCF7),Activity (HepG2 [3]),Activity (HEK293 [4]),other results
CC(C)c1ccc2c(c1)CC[C@H]1[C@](C)(CNS(=O)(=O)c3c(F)cccc3F)CCC[C@]21C,,,,,,Activity (MDA-MB-231 [1]): Active
CC(C)c1ccc2c(c1)CC[C@H]1[C@](C)(CNC(=O)[C@@H]3C[C@H]3c3ccccc3)CCC[C@]21C,inactive,inactive,inactive,Non-toxic,Non-toxic,
CC(C)c1ccc2c(c1)CC[C@H]1[C@](C)(CNS(=O)(=O)c3cc(F)c(F)c(F)c3)CCC[C@]21C,,,,,,Activity (MDA-MB-231 [1]): Active
CC(C)c1ccc2c(c1)CC[C@H]1[C@](C)(CNC(=O)N3CCCCC3)CCC[C@]21C,inactive,inactive,inactive,Non-toxic,Non-toxic,
CC(C)c1ccc2c(c1)CC[C@H]1[C@](C)(CNC(=O)c3ccc(-c4ccccc4)cc3)CCC[C@]21C,inactive,inactive,inactive,Non-toxic,Non-toxic,
CC(C)c1ccc2c(c1)CC[C@H]1[C@](C)(CNS(=O)(=O)c3cccc(Cl)c3Cl)CCC[C@]21C,,,,,,Activity (MDA-MB-231 [1]): Active
CC(C)c1ccc2c(c1)CC[C@H]1[C@](C)(CNS(=O)(=O)c3ccc(Cl)c(Cl)c3)CCC[C@]21C,,,,,,Activity (MDA-MB-231 [1]): Active
NC(=O)N1c2ccccc2C=Cc2ccccc21 [CARBAMAZEPINE],,,,,,efflux ratio [5]: 0.6; Papp B→A [6]: 42.8 ×10⁻⁶ cm/s; Papp A→B [7]: 66.7 ×10⁻⁶ cm/s; Papp [8]: 128 ×10⁻⁶ cm/s; permeability [9]: 40.9%
CC(C)c1ccc2c(c1)CC[C@H]1[C@](C)(CNC(=O)c3cccs3)CCC[C@]21C,inactive,inactive,inactive,Non-toxic,Non-toxic,
CC(C)c1ccc2c(c1)CC[C@H]1[C@](C)(CNC(=O)c3ccc(Cl)cc3Cl)CCC[C@]21C,inactive,inactive,inactive,Non-toxic,Non-toxic,
Cc1csc(C(=O)NC[C@]2(C)CCC[C@]3(C)c4ccc(C(C)C)cc4CC[C@@H]23)c1,inactive,inactive,inactive,Non-toxic,Non-toxic,
CC(C)c1ccc2c(c1)CC[C@H]1[C@](C)(CNC(=O)c3ccc(I)cc3)CCC[C@]21C,inactive,inactive,inactive,Non-toxic,Non-toxic,
CC(C)c1ccc2c(c1)CC[C@H]1[C@](C)(CNC(=O)CSc3ccccc3)CCC[C@]21C,inactive,inactive,inactive,Non-toxic,Non-toxic,
CC(C)c1cc2c(c(O)c1O)[C@@]13CCCC(C)(C)[C@@H]1C[C@@H]2OC3=O [CARNOSOL],,,,,,Activity (MDA-MB-231 [10]): Active; Activity (HEK293 [11]): Non-toxic; Activity (HepG2 [12]): Non-toxic; Activity (MDA-MB-231 [13]): Active
CC(C)c1ccc2c(c1)CC[C@H]1[C@](C)(CNS(=O)(=O)c3cccc(F)c3)CCC[C@]21C,,,,,,Activity (MDA-MB-231 [1]): Active
CC(C)c1cc2c(c(O)c1O)[C@@]1(C(=O)O)CCCC(C)(C)[C@@H]1CC2 [CARNOSIC ACID],,,,,,Activity (HEK293 [11]): Non-toxic; Activity (HepG2 [12]): Non-toxic; Activity (MDA-MB-231 [13]): Active
COc1cccc(C(=O)NC[C@]2(C)CCC[C@]3(C)c4ccc(C(C)C)cc4CC[C@@H]23)c1,inactive,inactive,inactive,Non-toxic,Non-toxic,
CC(C)c1ccc2c(c1)CC[C@H]1[C@](C)(C(=O)O)CCC[C@]21C [DEHYDROABIETIC ACID],,,,,,Activity (HEK293 [11]): Non-toxic; Activity (HepG2 [12]): Non-toxic; Activity (MDA-MB-231 [13]): Active
CC(C)c1ccc2c(c1)CC[C@H]1[C@](C)(CNS(=O)(=O)c3ccc(F)cc3)CCC[C@]21C,,,,,,Activity (MDA-MB-231 [1]): Active
CC(C)c1ccc2c(c1)CC[C@H]1[C@](C)(CNC(=O)C3CC4C=CC3C4)CCC[C@]21C (stereo partly specified),inactive,inactive,inactive,Non-toxic,Non-toxic,

Structure (SMILES),Activity (MDA-MB-231 [2]),Activity (Homo sapiens),Activity (MCF7),Activity (HepG2 [3]),Activity (HEK293 [4]),other results
CC(C)c1ccc2c(c1)CC[C@H]1[C@](C)(CNC(=O)c3ccc(F)cc3)CCC[C@]21C,inactive,inactive,inactive,Non-toxic,Non-toxic,
Cc1nnsc1C(=O)NC[C@]1(C)CCC[C@]2(C)c3ccc(C(C)C)cc3CC[C@@H]12,inactive,inactive,inactive,Non-toxic,Non-toxic,
CC(C)c1ccc2c(c1)CC[C@H]1[C@](C)(CNC(=O)c3c(Cl)cc(Cl)cc3Cl)CCC[C@]21C,inactive,inactive,inactive,Non-toxic,Non-toxic,
CC(C)C1=CC2=CC[C@@H]3[C@](C)(CCC[C@@]3(C)C(=O)O)[C@H]2CC1,,,,,,Activity (MDA-MB-231 [14]): inactive
CC(C)c1ccc2c(c1)CC[C@H]1[C@](C)(CNC(=O)c3ccc(C(F)(F)F)cc3)CCC[C@]21C,inactive,inactive,inactive,Non-toxic,Non-toxic,
CC(C)c1ccc2c(c1)CC[C@H]1[C@](C)(CNC(=O)[C@@H](C)c3ccccc3)CCC[C@]21C,inactive,inactive,inactive,Non-toxic,Non-toxic,
CC(C)c1ccc2c(c1)CC[C@H]1[C@](C)(CNS(=O)(=O)c3cc(Cl)cc(Cl)c3)CCC[C@]21C,,,,,,Activity (MDA-MB-231 [1]): Active
C=C[C@@]1(C)C=C2CC[C@@H]3[C@](C)(CCC[C@@]3(C)C(=O)O)[C@H]2CC1,,,,,,Activity (MDA-MB-231 [14]): inactive
CC(C)c1ccc2c(c1)CC[C@H]1[C@](C)(CNC(=O)c3cc4ccccc4o3)CCC[C@]21C,inactive,inactive,inactive,Non-toxic,Non-toxic,
CC(C)c1ccc2c(c1)CC[C@H]1[C@](C)(CNC(=O)CC3CCCC3)CCC[C@]21C,inactive,inactive,inactive,Non-toxic,Non-toxic,
CC(C)c1ccc2c(c1)CC[C@H]1[C@](C)(CNC(=O)c3ccc(Cl)c([N+](=O)[O-])c3)CCC[C@]21C,inactive,inactive,inactive,Non-toxic,Non-toxic,
CC(C)c1ccc2c(c1)CC[C@H]1[C@](C)(CNC(=O)c3ccc(C#N)cc3)CCC[C@]21C,inactive,inactive,inactive,Non-toxic,Non-toxic,
Cc1ccsc1C(=O)NC[C@]1(C)CCC[C@]2(C)c3ccc(C(C)C)cc3CC[C@@H]12,inactive,inactive,inactive,Non-toxic,Non-toxic,
CC1CC(OC(=O)C(O)c2ccccc2)CC(C)(C)N1C (stereo unspecified) [EUCATROPINE],,,,,,half-life [15]: 0.42 h; half-life [16]: 1.8 h
COc1ccc(C(=O)NC[C@]2(C)CCC[C@]3(C)c4ccc(C(C)C)cc4CC[C@@H]23)cc1,inactive,inactive,inactive,Non-toxic,Non-toxic,
CC(C)c1ccc2c(c1)CC[C@H]1[C@](C)(CN)CCC[C@]21C,,,,,,Activity (HEK293 [11]): Non-toxic; Activity (HepG2 [12]): Non-toxic; Activity (MDA-MB-231 [13]): Active
CC(C)c1ccc2c(c1)CC[C@H]1[C@](C)(CNS(=O)(=O)c3c(Cl)cc(Cl)cc3Cl)CCC[C@]21C,,,,,,Activity (MDA-MB-231 [1]): Active
CC(C)c1ccc2c(c1)CC[C@H]1[C@](C)(CNS(=O)(=O)c3cc(Cl)cc(Cl)c3O)CCC[C@]21C,,,,,,Activity (MDA-MB-231 [1]): Active
CC(C)c1ccc2c(c1)CC[C@H]1[C@](C)(CNC(=O)C3CCCC3)CCC[C@]21C,inactive,inactive,inactive,Non-toxic,Non-toxic,
